Test results: ChEMBL document CHEMBL1268917, “Synthesis and biological evaluation of radio-iodinated benzimidazoles as SPECT imaging agents for NR2B subtype of NMDA receptor” (Bioorg Med Chem, 2010)

Assays:
Type in all cases: ADME, organism-based
[1] = system: Kidney; experiment: Biodistribution in ddY mouse kidney assessed per gram of tissue at 14.8 kBq, iv after 30 mins; settings: in vivo, 0.5 h
Outline: (§1)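 Killed at set times after injection; organs and blood removed, weighed, gamma counted. Data as % injected dose per gram tissue, mean SD, n = 5–6.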

[2] = system: Lung; experiment: Biodistribution in ddY mouse lung assessed per gram of tissue at 14.8 kBq, iv after 0.5 mins; settings: in vivo
Outline: (§2)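 Radioiodinated tracer (14.8 kBq) injected via tail vein into male ddY mice (6 weeks, 30–35 g). Organs removed at set times after injection, weighed and gamma-counted; uptake expressed as % injected dose per gram tissue, mean ± SD, n = 5–6.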

[3] = system: Heart; experiment: Biodistribution in ddY mouse heart assessed per gram of tissue at 14.8 kBq, iv after 60 mins; settings: in vivo, 1 h; outline: as §1
[4] = system: Spleen; experiment: Biodistribution in ddY mouse spleen assessed per gram of tissue at 14.8 kBq, iv after 180 mins; settings: in vivo, 3 h; outline: as §2
[5] = system: Stomach; experiment: Biodistribution in ddY mouse stomach assessed per gram of tissue at 14.8 kBq, iv after 5 mins; settings: in vivo; outline: as §2
[6] = system: Brain; experiment: Biodistribution in ddY mouse brain assessed per gram of tissue at 14.8 kBq, iv after 30 mins; settings: in vivo, 0.5 h; outline: as §1
[7] = system: Blood; experiment: Biodistribution in ddY mouse blood assessed per gram of tissue at 14.8 kBq, iv after 0.5 mins; settings: in vivo; outline: as §1
[8] = system: Pancreas; experiment: Biodistribution in ddY mouse pancreas assessed per gram of tissue at 14.8 kBq, iv after 0.5 mins; settings: in vivo; outline: as §2
[9] = system: Stomach; experiment: Biodistribution in ddY mouse stomach assessed per gram of tissue at 14.8 kBq, iv after 180 mins; settings: in vivo, 3 h; outline: as §2
[10] = system: Brain; experiment: Biodistribution in ddY mouse brain assessed per gram of tissue at 14.8 kBq, iv after 180 mins; settings: in vivo, 3 h; outline: as §1
[11] = system: Brain; experiment: Biodistribution in ddY mouse brain assessed per gram of tissue at 14.8 kBq, iv after 360 mins; settings: in vivo, 6 h; outline: as §1
[12] = system: Blood; experiment: Biodistribution in ddY mouse blood assessed per gram of tissue at 14.8 kBq, iv after 5 mins; settings: in vivo; outline: as §1
[13] = system: Lung; experiment: Biodistribution in ddY mouse lung assessed per gram of tissue at 14.8 kBq, iv after 5 mins; settings: in vivo; outline: as §2
[14] = system: Pancreas; experiment: Biodistribution in ddY mouse pancreas assessed per gram of tissue at 14.8 kBq, iv after 30 mins; settings: in vivo, 0.5 h; outline: as §2
[15] = system: Intestine; experiment: Biodistribution in ddY mouse intestine assessed per gram of tissue at 14.8 kBq, iv after 5 mins; settings: in vivo; outline: as §1
[16] = system: Blood; experiment: Biodistribution in ddY mouse blood assessed per gram of tissue at 14.8 kBq, iv after 60 mins; settings: in vivo, 1 h; outline: as §1
[17] = system: Brain; experiment: Biodistribution in ddY mouse brain assessed per gram of tissue at 14.8 kBq, iv after 60 mins; settings: in vivo, 1 h; outline: as §1
[18] = system: Heart; experiment: Biodistribution in ddY mouse heart assessed per gram of tissue at 14.8 kBq, iv after 5 mins; settings: in vivo; outline: as §1
[19] = system: Blood; experiment: Biodistribution in ddY mouse blood assessed per gram of tissue at 148 kBq, iv after 180 mins in presence of 200 mg/kg, iv of probenecid administered 30 mins before compound challenge (reference value: 0.46 +/- 0.07 %); set-up: dose 200 mg/kg, route intravenous; settings: in vivo, 3 h
[20] = system: Liver; experiment: Biodistribution in ddY mouse liver assessed per gram of tissue at 14.8 kBq, iv after 60 mins; settings: in vivo, 1 h; outline: as §2
[21] = system: Brain; experiment: Biodistribution in ddY mouse brain assessed per gram of tissue at 14.8 kBq, iv after 0.5 mins; settings: in vivo; outline: as §1
[22] = system: Heart; experiment: Biodistribution in ddY mouse heart assessed per gram of tissue at 14.8 kBq, iv after 30 mins; settings: in vivo, 0.5 h; outline: as §1
[23] = system: Stomach; experiment: Biodistribution in ddY mouse stomach assessed per gram of tissue at 14.8 kBq, iv after 0.5 mins; settings: in vivo; outline: as §2
[24] = system: Pancreas; experiment: Biodistribution in ddY mouse pancreas assessed per gram of tissue at 14.8 kBq, iv after 360 mins; settings: in vivo, 6 h; outline: as §2
[25] = system: Intestine; experiment: Biodistribution in ddY mouse intestine assessed per gram of tissue at 14.8 kBq, iv after 180 mins; settings: in vivo, 3 h; outline: as §1
[26] = system: Kidney; experiment: Biodistribution in ddY mouse kidney assessed per gram of tissue at 14.8 kBq, iv after 5 mins; settings: in vivo; outline: as §1
[27] = system: Liver; experiment: Biodistribution in ddY mouse liver assessed per gram of tissue at 148 kBq, iv after 180 mins in presence of 50 mg/kg, iv of cyclosporin A administered 30 mins before compound challenge (reference value: 16.20 +/- 1.34 %); set-up: dose 50 mg/kg, route intravenous; settings: in vivo, 3 h

- Drug uptake [1]: 11.2 % ID/g
- Drug uptake [2]: 6.6 % ID/g
- Drug uptake [3]: 1.87 % ID/g
- Drug uptake [4]: 4.25 % ID/g
- Drug uptake [5]: 1.93 % ID/g
- Drug uptake [6]: 0.44 % ID/g
- Drug uptake [7]: 3.22 % ID/g
- Drug uptake [8]: 0.49 % ID/g
- Drug uptake [9]: 2.51 % ID/g
- Drug uptake [10]: 0.56 % ID/g
- Drug uptake [11]: 0.55 % ID/g
- Drug uptake [12]: 1.15 % ID/g
- Drug uptake [13]: 14.48 % ID/g
- Drug uptake [14]: 6.1 % ID/g
- Drug uptake [15]: 1.83 % ID/g
- Drug uptake [16]: 0.75 % ID/g
- Drug uptake [17]: 0.48 % ID/g
- Drug uptake [18]: 5.39 % ID/g
- Drug uptake [19]: 0.41 % ID/g
- Drug uptake [20]: 30.5 % ID/g
- Drug uptake [21]: 0.21 % ID/g
- Drug uptake [22]: 2.31 % ID/g
- Drug uptake [23]: 0.72 % ID/g
- Drug uptake [24]: 8.76 % ID/g
- Drug uptake [25]: 4.55 % ID/g
- Drug uptake [26]: 12.2 % ID/g
- Drug uptake [27]: 15.2 % ID/g
SMILES: Oc1ccc2nc(CN3CCC(Cc4ccc([125I])cc4)CC3)[nH]c2c1
